Source: ChEMBL document CHEMBL1139894, “Withanolides with phytotoxic activity from Jaborosa caulescens var. caulescens and J. caulescens var. bipinnatifida 1” (2007)

Tests used:
Format in all cases: functional
Lactuca sativa [1] = assay: Phytotoxic activity against Latuca sativa assessed as radicle length elongation at 15 ppm
Method in brief: (§1)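 Radicle length of treated seedlings was compared with untreated controls and reported as the percentage difference from the control, which is set to zero. Negative values mean inhibition and positive values mean stimulation. Germination and root length were also compared between treated and control seeds using Student's t-test (p < 0.05).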

Lactuca sativa [2] = assay: Phytotoxic activity against Latuca sativa assessed as radicle length elongation at 150 ppm; method in brief: as §1
Lactuca sativa [3] = assay: Phytotoxic activity against Latuca sativa assessed as radicle length elongation at 400 ppm; method in brief: as §1
Avena sativa [4] = assay: Phytotoxic activity against Avena sativa assessed as radicle length elongation at 15 ppm; method in brief: as §1
Avena sativa [5] = assay: Phytotoxic activity against Avena sativa assessed as radicle length elongation at 150 ppm; method in brief: as §1
Avena sativa [6] = assay: Phytotoxic activity against Avena sativa assessed as radicle length elongation at 400 ppm; method in brief: as §1

CCO[C@@]12C[C@H]3[C@@H](C[C@@H](O)[C@@]4(Cl)CC=CC(=O)[C@]34C)[C@@H]3CC[C@@](O)([C@H](C)[C@@H]([C@@H]4OC(=O)C(C)=C4C)O1)[C@]32C [12-O-ETHYLJABOROSALACTONE 42]
Activity (Lactuca sativa [1]): 2.7%
Activity (Lactuca sativa [2]): -25.7%
Activity (Lactuca sativa [3]): -65.1%
Activity (Avena sativa [4]): 3.5%
Activity (Avena sativa [5]): -11.2%
Activity (Avena sativa [6]): -32.2%

CO[C@@]12C[C@H]3[C@@H](C[C@H]4O[C@]45CC=CC(=O)[C@]35C)[C@@H]3CC[C@@](O)([C@@H]([C@H]4CC(C)=C(C)C(=O)O4)CO1)[C@]32C [12-O-METHYLJABOROSALACTONE 38]
Activity (Lactuca sativa [1]): -8.7%
Activity (Lactuca sativa [2]): -22.7%
Activity (Lactuca sativa [3]): -74.7%
Activity (Avena sativa [4]): 15.3%
Activity (Avena sativa [5]): 1.5%
Activity (Avena sativa [6]): -24.5%

CC1=C(C)C(=O)O[C@@H]([C@H]2CO[C@@]3(O)C[C@H]4[C@@H](C[C@H]5O[C@]56CC=CC(=O)[C@]46C)[C@@H]4CC[C@]2(O)[C@]43C)C1 [JABOROSALACTONE]
Activity (Lactuca sativa [1]): -1.6%
Activity (Lactuca sativa [2]): -46.2%
Activity (Lactuca sativa [3]): -58.6%
Activity (Avena sativa [4]): -13.9%
Activity (Avena sativa [5]): 2.4%
Activity (Avena sativa [6]): -36.5%

CC1=C(C)[C@H]([C@H]2O[C@@]3(O)C[C@H]4[C@@H](C[C@@H](O)[C@@]5(O)CC=CC(=O)[C@]45C)[C@@H]4CC[C@@](O)([C@@H]2C)[C@]43C)OC1=O [JABOROTETROL]
Activity (Lactuca sativa [1]): -3.9%
Activity (Lactuca sativa [2]): -5.5%
Activity (Lactuca sativa [3]): -4%
Activity (Avena sativa [4]): -10.2%
Activity (Avena sativa [5]): 2.7%
Activity (Avena sativa [6]): -5.9%

CC1=C(C)[C@H]([C@H]2O[C@@]3(O)C[C@H]4[C@@H](C[C@H]5O[C@]56CC=CC(=O)[C@]46C)[C@@H]4CC[C@@](O)([C@@H]2C)[C@]43C)OC1=O [TRECHONOLIDE A]
Activity (Lactuca sativa [1]): 3.7%
Activity (Lactuca sativa [2]): -8.4%
Activity (Lactuca sativa [3]): 2.5%
Activity (Avena sativa [4]): 2.5%
Activity (Avena sativa [5]): -11.7%
Activity (Avena sativa [6]): 4%
